# Experimental data as given in ChEMBL document CHEMBL1250420, “Identification of chalcones as in vivo liver monofunctional phase II enzymes inducers” (Bioorg Med Chem, 2010).
# Activity calls are given as the source filed them. No cut-off for these calls is given here.
# Tested on: MCF7
# Assay: Cytotoxicity against human MCF7 cells
# Assay type: functional, cell-based
# Conditions: not given
row,SMILES,Activity
1,Nc1ccc(/C=C/C(=O)c2ccccc2O)cc1,inactive
2,O=C(/C=C/c1ccc(Cl)cc1)c1ccccc1O,inactive
3,O=c1cc(-c2ccccc2Br)oc2ccccc12,Active
4,COc1ccc(/C=C/C(=O)c2ccccc2O)cc1,Active
5,O=C(/C=C/c1ccccn1)c1ccccc1O,Active
6,COc1ccc(/C=C/C(=O)c2ccccc2O)cc1OC,Active
7,COc1ccc(C2CC(=O)c3ccccc3O2)cc1 (stereo unspecified),Active
8,O=c1cc(-c2ccccc2)oc2ccccc12 [FLAVONE],inactive
9,CN(C)c1ccc(/C=C/C(=O)c2ccccc2O)cc1,inactive

# Tested on: TK-10
# Assay: Cytotoxicity against human TK10 cells
# Assay type: functional, cell-based
# Conditions: not given
row,SMILES,Activity
1,Nc1ccc(/C=C/C(=O)c2ccccc2O)cc1,inactive
2,O=C(/C=C/c1ccc(Cl)cc1)c1ccccc1O,Active
3,O=c1cc(-c2ccccc2Br)oc2ccccc12,inactive
4,COc1ccc(/C=C/C(=O)c2ccccc2O)cc1,Active
5,O=C(/C=C/c1ccccn1)c1ccccc1O,Active
6,COc1ccc(/C=C/C(=O)c2ccccc2O)cc1OC,Active
7,COc1ccc(C2CC(=O)c3ccccc3O2)cc1 (stereo unspecified),Active
8,O=c1cc(-c2ccccc2)oc2ccccc12 [FLAVONE],inactive
9,CN(C)c1ccc(/C=C/C(=O)c2ccccc2O)cc1,inactive

# Target: T1, Quinone oxidoreductase (Homo sapiens) (UniProt Q08257)
# T1 sequence (whole entry): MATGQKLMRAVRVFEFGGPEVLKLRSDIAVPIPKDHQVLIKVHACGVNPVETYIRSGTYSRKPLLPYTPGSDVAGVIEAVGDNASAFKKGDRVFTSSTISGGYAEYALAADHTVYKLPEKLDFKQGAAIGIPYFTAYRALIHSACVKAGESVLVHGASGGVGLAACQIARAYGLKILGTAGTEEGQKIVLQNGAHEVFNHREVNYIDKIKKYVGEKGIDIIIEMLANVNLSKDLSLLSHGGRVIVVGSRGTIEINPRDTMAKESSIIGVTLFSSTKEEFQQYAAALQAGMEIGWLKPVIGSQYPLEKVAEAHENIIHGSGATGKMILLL
# Assay: Induction of quinone reductase activity in human MCF7 cells
# Assay type: cell-based
# Conditions: not given
# Procedure, shortened: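 QR induction in MCF-7 tumour cells at 40 µM, a level chosen from a flavone dose–response; result given as ratio of QR specific activity, treated/control.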
row,Activity,SMILES
1,Active,O=C(/C=C/c1ccccn1)c1ccccc1O

# Tested on: Rattus norvegicus
# Assay: Induction of quinone reductase activity in rat liver at 22.5 mg/kg, po qd
# Assay type: functional
# Conditions: dose 15.0 mg/kg, in the assay text read “at 15.0 mg/kg” for “at 22.5 mg/kg”
# Procedure, shortened: (§1)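 Oral dosing for 15 days over 3 weeks, then liver QR read as loss of 600 nm absorbance of DCPIP (80 µM) with 0.2 mM NADH, 5 µM FAD, 25 mM Tris–HCl pH 7.4, 6% BSA, 0.01% Tween 20. Specific activity expressed as % change from basal-diet control, n = 5, means ± SE, Student's t-test.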
row,SMILES,Activity
1,Nc1ccc(/C=C/C(=O)c2ccccc2O)cc1,0%
2,O=C(/C=C/c1ccc(Cl)cc1)c1ccccc1O,20%
3,COc1ccc(/C=C/C(=O)c2ccccc2O)cc1,60%
4,O=C(/C=C/c1ccccn1)c1ccccc1O,13%
5,COc1ccc(/C=C/C(=O)c2ccccc2O)cc1OC,-20%

# Tested on: not listed separately
# Assay: Mutagenic activity in Salmonella typhimurium TA98 assessed as […] increase in number of revertants at 225 ug/plate after 48 hrs by Ames test
# Assay type: toxicity
# Conditions: salmonella enterica subsp. enterica serovar typhimurium
# Procedure, shortened: (§2)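 TA98 pre-incubation Ames test without listed S9: 50 µL test solution, 500 µL 0.1 M phosphate pH 7.4 and 100 µL bacteria (2 × 10^9/mL), 60 min. Top agar with trace histidine/biotin, then 48 h at 37 °C and revertant count. Doses fall by thirds from the minimum toxic dose; DMSO and 4-NPD (20 µg/plate) controls; two independent experiments, means ± SD.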
row,SMILES,Activity
1,O=C(/C=C/c1ccccn1)c1ccccc1O,18

# Tested on: Rattus norvegicus
# Assay: Induction glutathione-S-transferase activity in rat liver at 15 mg/kg, po qd
# Conditions: not given
row,SMILES,Activity
1,O=C(/C=C/c1ccc(Cl)cc1)c1ccccc1O,-20%
2,COc1ccc(/C=C/C(=O)c2ccccc2O)cc1,-10%
3,O=C(/C=C/c1ccccn1)c1ccccc1O,20%

# Tested on: not listed separately
# Assay: Mutagenic activity in Salmonella typhimurium TA98 assessed as […] increase in number of revertants at 8 ug/plate after 48 hrs by Ames test
# Assay type: toxicity
# Conditions: salmonella enterica subsp. enterica serovar typhimurium
# Procedure, shortened: as §2
row,SMILES,Activity
1,O=C(/C=C/c1ccccn1)c1ccccc1O,17

# Tested on: Rattus norvegicus
# Assay: Toxicity in Sprague-Dawley rat assessed as leucocyte level at 10 mg/kg/day, po
# Conditions: in vivo
row,SMILES,Activity
1,O=c1cc(-c2ccccc2Br)oc2ccccc12,4500 µL⁻¹
2,COc1ccc(/C=C/C(=O)c2ccccc2O)cc1,7300 µL⁻¹
3,COc1ccc(/C=C/C(=O)c2ccccc2O)cc1OC,9600 µL⁻¹
4,COc1ccc(C2CC(=O)c3ccccc3O2)cc1 (stereo unspecified),8600 µL⁻¹
5,CN(C)c1ccc(/C=C/C(=O)c2ccccc2O)cc1,5500 µL⁻¹

# Tested on: HT-29
# Assay: Cytotoxicity against human HT-29 cells
# Assay type: functional, cell-based
# Conditions: not given
row,SMILES,Activity
1,Nc1ccc(/C=C/C(=O)c2ccccc2O)cc1,inactive
2,O=C(/C=C/c1ccc(Cl)cc1)c1ccccc1O,Active
3,O=c1cc(-c2ccccc2Br)oc2ccccc12,inactive
4,COc1ccc(/C=C/C(=O)c2ccccc2O)cc1,inactive
5,O=C(/C=C/c1ccccn1)c1ccccc1O,Active
6,COc1ccc(/C=C/C(=O)c2ccccc2O)cc1OC,inactive
7,COc1ccc(C2CC(=O)c3ccccc3O2)cc1 (stereo unspecified),inactive
8,O=c1cc(-c2ccccc2)oc2ccccc12 [FLAVONE],inactive
9,CN(C)c1ccc(/C=C/C(=O)c2ccccc2O)cc1,inactive

# Tested on: Rattus norvegicus
# Assay: Toxicity in Sprague-Dawley rat assessed as change in body weight at 10 mg/kg/day, po
# Conditions: in vivo
row,SMILES,Activity
1,O=c1cc(-c2ccccc2Br)oc2ccccc12,Non-toxic
2,COc1ccc(/C=C/C(=O)c2ccccc2O)cc1OC,Non-toxic
3,COc1ccc(C2CC(=O)c3ccccc3O2)cc1 (stereo unspecified),Non-toxic
4,CN(C)c1ccc(/C=C/C(=O)c2ccccc2O)cc1,Non-toxic

# Tested on: not listed separately
# Assay: Mutagenic activity in Salmonella typhimurium TA98 assessed as […] increase in number of revertants at 25 ug/plate after 48 hrs by Ames test
# Assay type: toxicity
# Conditions: salmonella enterica subsp. enterica serovar typhimurium
# Procedure, shortened: as §2
row,SMILES,Activity
1,O=C(/C=C/c1ccccn1)c1ccccc1O,16

# Tested on: not listed separately
# Assay: Mutagenic activity in Salmonella typhimurium TA98 assessed as […] increase in number of revertants at 75 ug/plate after 48 hrs by Ames test
# Assay type: toxicity
# Conditions: salmonella enterica subsp. enterica serovar typhimurium
# Procedure, shortened: as §2
row,SMILES,Activity
1,O=C(/C=C/c1ccccn1)c1ccccc1O,17

# Tested on: Rattus norvegicus
# Assay: Toxicity in Sprague-Dawley rat assessed as haemoglobin level at 10 mg/kg/day, po (RVb = 15.1 +/- 4.1 g/L)
# Conditions: in vivo
row,SMILES,Activity
1,O=c1cc(-c2ccccc2Br)oc2ccccc12,9.6 g/L
2,COc1ccc(/C=C/C(=O)c2ccccc2O)cc1,12.3 g/L
3,COc1ccc(/C=C/C(=O)c2ccccc2O)cc1OC,9.3 g/L
4,COc1ccc(C2CC(=O)c3ccccc3O2)cc1 (stereo unspecified),11.3 g/L
5,CN(C)c1ccc(/C=C/C(=O)c2ccccc2O)cc1,11.5 g/L

# Tested on: Rattus norvegicus
# Assay: Toxicity in Sprague-Dawley rat assessed as glutamic-oxalate transaminase level at 10 mg/kg/day, po (RVb = 71.4 +/- 7.8 U/L)
# Conditions: in vivo
row,SMILES,Activity
1,O=c1cc(-c2ccccc2Br)oc2ccccc12,52.9 U/L
2,COc1ccc(/C=C/C(=O)c2ccccc2O)cc1,52.2 U/L
3,COc1ccc(/C=C/C(=O)c2ccccc2O)cc1OC,62.1 U/L

# Tested on: Rattus norvegicus
# Assay: Toxicity in Sprague-Dawley rat assessed as glutamic-pyruvate level at 10 mg/kg/day, po (RVb = 22.8 +/-13.2 U/L)
# Conditions: in vivo
row,SMILES,Activity
1,O=c1cc(-c2ccccc2Br)oc2ccccc12,45.4 U/L
2,COc1ccc(/C=C/C(=O)c2ccccc2O)cc1,13.2 U/L
3,COc1ccc(/C=C/C(=O)c2ccccc2O)cc1OC,15 U/L

# Tested on: Rattus norvegicus
# Assay: Induction of quinone reductase activity in rat liver at 15 mg/kg, po qd
# Assay type: functional
# Conditions: not given
# Procedure, shortened: as §1
row,SMILES,Activity
1,O=c1cc(-c2ccccc2)oc2ccccc12 [FLAVONE],-30%

# Tested on: not listed separately
# Assay: Mutagenic activity in Salmonella typhimurium TA98 assessed as […] increase in number of revertants at 3 ug/plate after 48 hrs by Ames test
# Assay type: toxicity
# Conditions: salmonella enterica subsp. enterica serovar typhimurium
# Procedure, shortened: as §2
row,SMILES,Activity
1,O=C(/C=C/c1ccccn1)c1ccccc1O,13

# Tested on: Rattus norvegicus
# Assay: Toxicity in Sprague-Dawley rat assessed as change in body weight at 250 mg/kg, po
# Assay type: organism-based
# Set-up: dose 250 mg/kg, route oral
# Conditions: in vivo
# Procedure, shortened: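 Healthy female Sprague–Dawley rats (about 200 g, 5–7 per group) given a single oral dose by intragastric syringe, suspended in saline/Tween 80 (4:1); vehicle-treated controls included. Daily weighing and observation for 3 days, then sacrifice with clinical biochemistry, haematology and organ histology.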
row,SMILES,Activity
1,COc1ccc(/C=C/C(=O)c2ccccc2O)cc1,Non-toxic

# Tested on: Rattus norvegicus
# Assay: Induction glutathione-CYP1A1 in rat liver at 15 mg/kg, po qd by EROD assay
# Conditions: not given
row,SMILES,Activity
1,O=C(/C=C/c1ccc(Cl)cc1)c1ccccc1O,-10%
2,COc1ccc(/C=C/C(=O)c2ccccc2O)cc1,-40%
3,O=C(/C=C/c1ccccn1)c1ccccc1O,10%
